Source: PubChem
S100A4 MyoIIA: blocks human S100A4 binding to myosin IIA peptide; S100A4/TAMRA-MyoIIA peptide fluorescence polarization; inhibition, % at 10.7 µM; actives 0.14% (n = 360,000); AID 652163;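 active = mean inhibition of at least 70% across replicates, with every replicate also reaching that level; inconclusive = mean inhibition reaches 70% but some replicates fall short; inactive = mean inhibition below 70%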
Target sequence (P26447 whole entry, looked up): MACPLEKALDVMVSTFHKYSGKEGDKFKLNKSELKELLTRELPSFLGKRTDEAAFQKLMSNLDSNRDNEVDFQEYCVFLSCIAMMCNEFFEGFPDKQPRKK
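System – human S100A4 monomer protein, biochemical binding assay · Buffer or medium – Calcium-containing HEPES buffer, pH 7.2 · Timing – 5 min between mix addition and reading · Also added – TAMRA-labelled myosin IIA heavy-chain peptide probe, 5 nM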
DENV2 CPE rescue: protects cells from dengue virus 2 cytopathic effect; DENV2-infected cells, cytopathic effect rescue, plate reader; actives 1.7% (n = 350,000); CPE inhibition, % at 9.99 µM; in the data active = CPE inhibition above about 20%, passing the limit was not always enough; inconclusive = no clear call, values can overlap the other calls; tested in BHK-21 cells
SIRT5 block: inhibitors of human sirtuin-5 desuccinylase. Q9NXA8. Purified SirT5, succinyl-peptide AMC, trypsin-coupled fluorescence. inhibition, % at 15 µM. actives 1.1% (n = 330,000). AID 652115; in the data active = inhibition above about 15%; inconclusive = no clear call, values can overlap the other calls
Target sequence (Q9NXA8 whole entry, looked up): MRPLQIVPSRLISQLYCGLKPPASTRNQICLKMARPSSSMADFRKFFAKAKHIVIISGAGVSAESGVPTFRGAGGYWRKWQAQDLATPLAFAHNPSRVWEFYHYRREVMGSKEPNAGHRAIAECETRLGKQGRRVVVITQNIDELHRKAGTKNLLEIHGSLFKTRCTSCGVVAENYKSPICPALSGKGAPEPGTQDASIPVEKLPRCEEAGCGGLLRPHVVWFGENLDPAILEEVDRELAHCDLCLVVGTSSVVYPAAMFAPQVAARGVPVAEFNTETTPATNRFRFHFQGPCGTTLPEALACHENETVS
C2C12 statin: suppression of simvastatin myotoxicity; C2C12 myotubes + simvastatin, ATP luminescence, 48 h; scaled: DMSO 0, geranylgeraniol control 100; rescue of ATP level, % at 7.49 µM; actives 0.78% (n = 330,000); AID 602340;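 active = mean ATP rescue above about 67%, or every replicate alone reaching that limit, limit read from the data, passing the limit was not always enough; inconclusive = no clear call, values can overlap the other calls; inactive = mean under the limit and some replicate under it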;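 note: myotubes were challenged with 10 µM simvastatin during compound exposure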
PGC1a acetyl inh: PGC1a acetylation modulation, inhibitor mode. U2OS PGC1a acetylation, AlphaScreen anti-acetyl-lysine; with virally co-expressed GCN5 acetyltransferase. inhibition, % at 15.6 µM. actives 0.17% (n = 350,000). AID 651687;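 active = every replicate shows inhibition of at least 40%; inconclusive = mean inhibition at least 40% but some replicate below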
A number is an active result; – = inactive; ? = inconclusive; · = no result given; ! = a repeat was not active. In the library only some 2.9% were active in any assay of this set; here they are far more common.

SMILES	S100A4 MyoIIA	DENV2 CPE rescue	SIRT5 block	C2C12 statin	PGC1a acetyl inh
COc1ccc(S(=O)(=O)Nc2ccc3c(c2)C(=O)N([C@@H](C)CO)C[C@@H](C)[C@H](CN(C)S(=O)(=O)c2cccs2)OCCCC[C@H](C)O3)cc1	–	26	–	–	–
CCCN(C)C[C@H]1OCCCC[C@@H](C)Oc2ccc(NS(=O)(=O)c3ccc(OC)cc3)cc2C(=O)N([C@H](C)CO)C[C@@H]1C	–	55	–	–	–
Cc1cccc(S(=O)(=O)N2C[C@H]3[C@@H](c4ccccc42)[C@@H](CO)N3CC2CCCC2)c1	–	–	15.0	–	–
O=C(C[C@H]1CC[C@@H]2[C@H](COC[C@H](O)CN2Cc2ccc(Oc3ccccc3)cc2)O1)N1CCCCC1	–	–	–	–	–
O=C(c1ccc(F)cc1)N(CC1CCC1)C[C@@H]1N[C@H](CO)[C@@H]1c1ccccc1	–	–	–	–	–
COCCCNC(=O)c1c(NC(=O)C2COc3ccccc3O2)sc2c1CCCC2 (centres undefined)	·	·	·	96	–
Cc1ccc(S(=O)(=O)N2CCCCC2)cc1NC(=O)CCOc1ccccc1	–	72	–	·	·
C=CCCC1CN(Cc2ccc(OC)cc2)S(=O)(=O)c2c(Oc3cc(C)c(C)c(C)c3)cccc2O1 (centres undefined)	–	–	·	·	·
CC(=O)N(C)C[C@@H]1[C@H](c2ccc(-c3ccc(F)cc3)cc2)[C@H](CO)N1C(C)=O	–	–	–	·	·
NC(Cc1ccc(F)cc1)c1csc(Nc2cc(NCc3ccco3)ncn2)n1 (centres undefined)	–	–	–	–	–
COc1ccc(NC(=O)Nc2ccc3c(c2)C(=O)N([C@@H](C)CO)C[C@H](C)[C@H](CN(C)C(=O)C2CCCCC2)OCCCC[C@H](C)O3)cc1	–	–	–	79	–
C[C@@H]1CN([C@H](C)CO)C(=O)CCCn2nncc2CO[C@@H]1CN(C)S(=O)(=O)c1cccc(F)c1	–	–	15!	–	–
COc1ccc(CNC(=O)C[C@H]2C(=O)N(Cc3ccc(OC)cc3)C[C@@H]2Cc2ccccc2)cc1	–	–	·	–	–
Cc1noc(C)c1NC(=O)NC[C@@H]1CC[C@@H]2[C@@H](CN2Cc2cccc(-c3ccccn3)c2)O1	–	?	–	·	–
O=C(C[C@@H]1C=C[C@@H](NC(=O)c2ccccn2)[C@@H](CO)O1)NCc1cccc(F)c1	–	–	–	–	–
COCCNC(=O)c1ccc2c3n(nc2c1)-c1ccc(Cl)cc1CO3	–	122	·	–	·
COc1ccc(S(=O)(=O)N(C)C[C@@H]2Oc3ccc(NS(=O)(=O)c4cccs4)cc3C(=O)N([C@@H](C)CO)C[C@@H]2C)cc1	–	–	–	·	–
O=C(CCCC(=O)Nc1cccc(Br)c1)N/N=C/c1cc([N+](=O)[O-])ccc1O	–	?	–	–	–
CC(=O)NC[C@H]1[C@@H](c2ccc(-c3cccnc3)cc2)[C@H](CO)N1C(=O)C1CC1	–	28.2	–	–	–
O=C(C[C@H]1CC[C@@H]2[C@H](COC[C@H](O)CN2CC2CCOCC2)O1)N1CCOCC1	–	49	–	–	–
Cc1ccc(C(=O)N/C(=C/c2cccs2)C(=O)NCCCn2ccnc2)cc1	–	31	–	·	·
O=C(Nc1ccccc1F)N[C@H]1CC[C@@H](CCNC(=O)C2CCCCC2)O[C@H]1CO	–	–	–	–	–
CN1CCN(c2ccc(NC(=O)c3ccc([N+](=O)[O-])o3)cc2Cl)CC1	–	–	–	93.6	·
CCOC(=O)c1sc2nc(OCc3cccnc3)cc(C)c2c1N	–	–	25	·	·
Cc1cc(C(=O)Nc2ccc3c(c2)C(=O)N(C)[C@H]2CC[C@@H](CC(=O)N[C@@H](C)c4ccccc4)O[C@H]2CO3)no1	–	97	–	–	–
SMILES	S100A4 MyoIIA	DENV2 CPE rescue	SIRT5 block	C2C12 statin	PGC1a acetyl inh
CC(=O)N1[C@@H]2Cn3c(cccc3=O)[C@H]1[C@@H](C(=O)NC1CCCC1)[C@@H]2CO	–	–	–	–	·
C[C@H]1CCCCO[C@@H](CN(C)Cc2ccccc2)[C@@H](C)CN([C@@H](C)CO)C(=O)c2cc(NS(=O)(=O)c3ccc(Cl)cc3)ccc2O1	–	–	–	·	–
CCCN(C)C[C@H]1Oc2cc(C#CCC(C)C)ccc2S(=O)(=O)N([C@@H](C)CO)C[C@H]1C	–	–	–	–	–
Cc1ccc(S(=O)(=O)Nc2ccc3c(c2)C(=O)N([C@@H](C)CO)C[C@@H](C)[C@H](CN(C)S(=O)(=O)c2cccs2)OCCCC[C@@H](C)O3)cc1	–	–	–	·	–
CC(=O)N1CCc2c(sc(NC(=O)C3COc4ccccc4O3)c2C(N)=O)C1 (centres undefined)	–	–	–	–	–
C[C@@H]1CN([C@@H](C)CO)C(=O)c2cc(-c3ccccc3)cnc2O[C@@H]1CN(C)C(=O)Nc1ccccc1	·	–	·	–	–
C#CCSc1nc(=O)c2cccnc2n1-c1ccc(C)cc1	–	–	–	132	–
COc1ccc(NC(=O)N(C)C[C@@H]2OCCCC[C@@H](C)Oc3ccc(NC(=O)Nc4ccc5c(c4)OCO5)cc3C(=O)N([C@H](C)CO)C[C@H]2C)cc1	–	–	15	–	–
NC(=O)C1CCN(C(=O)C2(NC(=O)Nc3cccc(F)c3)CCCCC2)CC1	–	45	–	–	·
Cc1cc(C(=O)COc2ccc(C#N)cc2)c(C)n1-c1ccc2c(c1)OCO2	–	–	35	–	–
OC[C@@H]1[C@@H](c2ccc(C#Cc3ccccc3)cc2)[C@@H]2CN(Cc3cncnc3)CCCCN12	–	–	–	·	–
C(=C\c1ccc(C2[C@@H]3CN(Cc4cocn4)C[C@H]2N3)cc1)/c1ccccc1 (some centres undefined)	·	30!	·	·	–
O=C1Nc2ccccc2-c2nnnn2C1N1CCCC1 (centres undefined)	–	–	18	·	·
Cc1noc(C)c1NC(=O)N(C)C[C@@H]1Oc2ccc(NS(=O)(=O)c3cn(C)cn3)cc2CC(=O)N([C@@H](C)CO)C[C@H]1C	–	–	–	–	–
Clc1ccc(SCc2cc(N3CCOCC3)nc(-c3ccccn3)n2)cc1	–	–	·	·	–
CC(C)NC(=O)N1[C@H](CO)[C@H](c2ccc(-c3ccc(F)cc3)cc2)[C@@H]1C#N	–	35	–	–	–
Nc1nnc(SCC(=O)Nc2ccc(N3CCOCC3)c(Cl)c2)s1	–	–	–	–	–
O=C(N[C@@H](Cc1ccccc1)Cn1cc(CN2C(=O)COC[C@H]2c2ccccc2)nn1)c1ccccc1	–	–	–	·	·
COc1ccccc1NC(=O)N[C@H]1CC[C@H](CCNS(=O)(=O)c2ccc(C)cc2)O[C@H]1CO	–	22	–	·	·
Cc1ccccc1-c1nc(CN2CCC(C(=O)NCc3cccnc3)CC2)c(C)o1	·	·	·	99	–
CCN(Cc1ccccc1)S(=O)(=O)c1ccc(C(=O)N(CCCN(C)C)c2nc3cc(C)cc(C)c3s2)cc1	–	78.2	–	–	–
O=C(NC(=S)Nc1ccc(N2CCOCC2)c(Cl)c1)c1cccs1	–	·	–	·	·
COc1ccc(NC(=O)Nc2ccc3c(c2)C(=O)N([C@H](C)CO)C[C@H](C)[C@@H](CN(C)C(=O)C2CCCCC2)OCCCC[C@@H](C)O3)cc1	–	32	–	–	–
O=C1C=C(c2ccc(F)c(Cl)c2)C[C@@H](c2ccc(F)cc2)C1	–	23	–	–	–
C[C@H](CO)N1C[C@H](C)[C@H](CN(C)Cc2ccncc2)Oc2ncc(Br)cc2C1=O	–	85!	–	–	–
CCN(Cc1ccc(OC)c(COC)c1)CC1CCCN(CCc2cccc(F)c2)C1 (centres undefined)	–	–	–	–	–
C[C@@H]1CCCCO[C@H](CN(C)C)[C@@H](C)CN([C@@H](C)CO)C(=O)c2cc(NS(=O)(=O)c3ccccc3)ccc2O1	–	?	–	–	–
